Assay results collected from several papers.
Target: Serine/threonine-protein kinase 3 (STK3, Homo sapiens, UniProt Q13188)
Residues used in one study (Q13188 1-491): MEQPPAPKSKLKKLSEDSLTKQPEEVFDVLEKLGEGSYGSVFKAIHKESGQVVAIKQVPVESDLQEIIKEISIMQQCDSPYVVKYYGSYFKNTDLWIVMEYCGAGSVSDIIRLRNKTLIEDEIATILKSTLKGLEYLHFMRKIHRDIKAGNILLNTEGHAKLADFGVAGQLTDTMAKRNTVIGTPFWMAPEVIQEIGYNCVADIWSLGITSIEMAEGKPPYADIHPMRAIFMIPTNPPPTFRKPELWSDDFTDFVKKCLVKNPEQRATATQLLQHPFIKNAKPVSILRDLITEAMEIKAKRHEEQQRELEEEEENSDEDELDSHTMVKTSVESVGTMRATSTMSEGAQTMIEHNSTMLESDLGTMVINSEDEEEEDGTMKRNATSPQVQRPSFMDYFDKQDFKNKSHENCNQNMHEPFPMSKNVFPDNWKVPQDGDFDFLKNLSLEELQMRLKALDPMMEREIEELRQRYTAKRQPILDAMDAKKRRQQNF

FC(F)c1nc2ccccc2n1-c1nc(N2CCOCC2)nc(N2CCOCC2)n1 — remaining activity (enzyme activity, inhibitor; 10 µM): 92%
Cc1ccc(NC(=O)c2ccc(C)c(C(F)(F)F)c2)cc1C#Cc1nn(C2CCC(O)CC2)c2ncnc(N)c12 (stereo not shown) — remaining signal (cell-free assay; 10 µM): 63%
FC(F)(F)Oc1cccc(-c2cnc3ccc(-c4ccncc4)nn23)c1 — activity vs control (enzyme activity, inhibitor, radiometric; 1 µM): 75%
CNc1cccc2cc(C(=O)Nc3ccc(C(=O)O)cc3)c(=O)[nH]c12 — inhibition (enzyme activity, inhibitor; 10 µM): 4.2%
Cc1ccc(C(=O)Nc2ccc(CN3CCN(C)CC3)c(C(F)(F)F)c2)cc1C#Cc1cnc2cccnn12 — remaining activity (enzyme activity, inhibitor; 23.5 nM): 97%
N#CC1(c2ccccn2)CCN(Cc2cc(C(=O)N3CCCC3)c(=O)n3ccccc23)CC1 — remaining binding (cell-free assay, competition with immobilised ligand; 1 µM): 92%
CC(C)(C)c1nc(-c2cccc(NS(=O)(=O)c3c(F)cccc3F)c2F)c(-c2ccnc(N)n2)s1 — remaining activity (enzyme activity, inhibitor, radiometric; 1 µM): 94%
Cc1cc(-n2nc(Cc3cc(F)cc(C(F)(F)F)c3)nc2C)ccc1C(N)=O — remaining binding (cell-free assay, competition with immobilised ligand; 1 µM): 100%
COc1cc(Nc2cnc(C#N)c(O[C@H](C)CN(C)C)n2)ncc1-c1cnn(C)c1 — remaining activity (enzyme activity, inhibitor, radiometric; 1 µM): 67%
Cc1ccc(C(=O)NCc2ccsc2)cc1C#Cc1cn(C(C)C)c2ncnc(N)c12 — activity vs control (enzyme activity, inhibitor; 1 µM): 78%
C[C@H](c1cccc(C#N)c1)n1cc(Cl)cc(C(N)=O)c1=N — remaining binding (cell-free assay, competition with immobilised ligand; 1 µM): 84%
COc1cc(/C=C/C(=O)CC(=O)/C=C/c2ccc(O)c(OC)c2)ccc1O — activity vs control (enzyme activity, inhibitor; 1 µM): 42%
Cc1ccc(Nc2nccc(N(C)c3ccc4c(C)n(C)nc4c3)n2)cc1S(N)(=O)=O — inhibition (cell-free assay, inhibitor; 0.3 µM): 1%
CCN1CCN(Cc2ccc(NC(=O)c3ccc(C)c(Oc4ccnc5[nH]ccc45)c3)cc2C(F)(F)F)CC1 — inhibition (target engagement in cells, inhibitor, chemoproteomics; Huh-7; 1 µM): -58.9%
N#CCCc1ccc2c(c1)-c1[nH]c3ccc([N+](=O)[O-])cc3c1CC(=O)N2 — remaining signal (cell-free assay; 0.5 µM): 40.9%
COc1cc2ncnc(Nc3ccc(Oc4ccccc4)c(C)c3C)c2cc1OC — inhibition (enzyme activity, inhibitor; 1 µM): 1%
CNC(=O)c1cc(Oc2ccc(NC(=O)Nc3ccc(Cl)c(C(F)(F)F)c3)cc2)ccn1 — inhibition (cell-free assay, inhibitor; 10 µM): -8%
COc1ccc2cc(OCC3(C(=O)O)CN(C(=O)c4ccc(F)cc4)C3)ccc2c1 — remaining binding (cell-free assay, competition with immobilised ligand; 1 µM): 100%
CCN(CC)CCNC(=O)c1c(C)[nH]c(/C=C2\C(=O)Nc3ccc(F)cc32)c1C — remaining signal (cell-free assay; 0.5 µM): 24.8%
O=C(O)[C@@H]1[C@@H](Cn2nnc3ccccc3c2=O)CC[C@H]1C(=O)c1ccc(OCCC2CCOCC2)cc1 — remaining binding (cell-free assay, competition with immobilised ligand; 1 µM): 100%
Cn1c(=O)n(-c2ccc(C(C)(C)C#N)cc2)c2c3cc(-c4cnc5ccccc5c4)ccc3ncc21 — remaining activity (enzyme activity, inhibitor; 10 µM): 89%
CS(=O)(=O)CCNCc1ccc(-c2ccc3ncnc(Nc4ccc(OCc5cccc(F)c5)c(Cl)c4)c3c2)o1 — remaining signal (cell-free assay; 0.5 µM): 93.7%
CCCS(=O)(=O)Nc1ccc(F)c(C(=O)c2c[nH]c3ncc(-c4ccc(Cl)cc4)cc23)c1F — inhibition (enzyme activity, inhibitor; 1 µM): < 10%
Cc1ccc(NC(=O)c2ccc(CN3CCN(C)CC3)cc2)cc1Nc1nc(-c2cccnc2)cs1 — remaining signal (cell-free assay; 0.5 µM): 94.4%
Cn1c2c(c3ccc(Cl)c(Cl)c31)C(C#N)C1(CCOCC1)NC2=O (stereo not shown) — ΔTm (thermal stability, DSF; 10 µM): -0.1 °C
O=C(Nc1cccnn1)N1CCC(=Cc2cccc(Oc3ccc(C(F)(F)F)cn3)c2)CC1 — remaining binding (cell-free assay, competition with immobilised ligand; 1 µM): 100%
Cn1c2c(Cl)c(Cl)ccc2c2cc[nH]c(=O)c21 — ΔTm (thermal stability, DSF; 10 µM): 1.9 °C
CCCOc1ccc(OC)c(F)c1C(=O)c1ccc(C(=O)N[C@@H]2CNC[C@H]2NC(=O)c2ccc3[nH]ncc3c2)cc1 — remaining activity (enzyme activity, inhibitor; 10 µM): 85%
Cn1c2c(c3ccc(Cl)c(Cl)c31)C(C#N)C1(CCNCC1)NC2=O (racemic) — ΔTm (thermal stability, DSF; 10 µM): 0.3 °C
Nc1nc(NC2CCCCC2)sc1C(=O)c1ccccc1 — remaining activity (enzyme activity, inhibitor; 10 µM): 97%
CNCc1ccc(-c2cc(-c3nc(-c4ccc(S(=O)(=O)C(C)C)cc4)cnc3N)on2)cc1 — inhibition (enzyme activity, inhibitor; 0.4 µM): 18%
CN1CCN(c2cnc3c(C4CCN(C(=O)c5ccc(OC(F)(F)F)cc5N)CC4)ncnc3c2)CC1 — remaining binding (cell-free assay, competition with immobilised ligand; 1 µM): 82%
CCN1CCC2(CC1)NC(=O)c1c(c3ccc(Cl)c(Cl)c3n1C)C2C#N (racemic) — ΔTm (thermal stability, DSF; 10 µM): -0.1 °C
Cn1nc(C(F)(F)F)cc1-c1cnc(N2CCc3cc(S(=O)(=O)Nc4c(F)cc(Cl)cc4F)cc(N4CCCC4=O)c32)nc1 — remaining binding (cell-free assay, competition with immobilised ligand; 1 µM): 90%
O=C(Nc1cnn(-c2csc(C(=O)NC3COC3)c2)c1)Nc1c(F)cccc1Cl — remaining activity (enzyme activity, inhibitor; 5 µM): 93.2%
N#CC1c2c([nH]c3c(Cl)c(Cl)ccc23)C(=O)NC12CCCCC2 (racemic) — ΔTm (thermal stability, DSF; 10 µM): 0.6 °C
CC(C)(C)C(=O)c1sc(NC2CCCCC2)nc1N — remaining activity (enzyme activity, inhibitor; 10 µM): 104%
